Data published in article PMC9052940 (RSC Advances, 2020).
Where two headings read alike, the source gives them in different places.

Legend:
[1] = cited from earlier work
[2] = 3%C10E4/n-octane/10^−2 M NaClaq; cited from earlier work
[3] = parameter of the normalized HLD; cited from earlier work
[4] = PIT-slope characterization; type: physicochemical; conditions: molar fraction; added to 3%C10E4/n-octane/10^−2 M NaClaq
In short: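 Increasing amounts of test surfactant added to a reference system of 3% C10E4/n-octane/aqueous NaCl. The shift in phase inversion temperature was recorded against concentration and against molar fraction, x = moles added/(moles C10E4 + moles added). Pure n-alkyl-β-D-glucosides and maltosides served as linear references. Average error below 10%.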

[5] = calculated from NMR experiments in D2O solutions; cited from earlier work
[6] = a = turbid solutions close and above CMC

| dPIT/dx [4] [°C] | Compound | CMC [1, 6] [mmol/L] | γCMC [1, 6] [mN m^−1] | CMC ([1]; ref 34) [mmol/L] | also measured |
| --- | --- | --- | --- | --- | --- |
|  | CCCCCCCCCCCCCC(=O)OC[C@H]1OC(O)[C@H](O)[C@H]1O (single isomer, unassigned) [5-O-Xylose monoester (α, β isomers) C14] | 0.015 | 36.0 |  |  |
|  | CCCCCCCCCCCCCCCC(=O)OC[C@H]1OC(O)[C@H](O)[C@H]1O (single isomer, unassigned) [5-O-Xylose monoester (α, β isomers) C16] | 0.022 | 41.0 |  |  |
|  | CCCCCCCCCCOCCOCCOCCOCCO [C10E4] |  |  |  | PIT (Phase Inversion Temperature) of the reference system [2]: 23.9 °C; PACN1 [3]: 8.2 |
|  | CCCCCCCCCCCCO[C@H]1O[C@H](CO)[C@@H](O)[C@H](O)[C@H]1O [α-D-Glucoside C12] | 0.042 | 41.2 |  |  |
|  | CCCCCCCCCCCCO[C@H]1O[C@H](CO)[C@@H](O[C@H]2O[C@H](CO)[C@@H](O)[C@H](O)[C@H]2O)[C@H](O)[C@H]1O [α-D-Maltoside C12] | 0.12 | 35.9 |  |  |
| 77.8 | CCCCCCCCO[C@@H]1O[C@H](CO)[C@@H](O)[C@H](O)[C@H]1O [β-D-Glucoside C8, n-octyl-β-D-glucoside] |  |  |  | CMC ([1]; ref 44): 25.0 mmol/L; γCMC ([1]; ref 44): 30.1 mN m^−1 |
| 47.8 | CCCCCCCCCCO[C@@H]1O[C@H](CO)[C@@H](O)[C@H](O)[C@H]1O [β-D-Glucoside C10] |  |  |  | CMC ([1]; ref 44): 2.2 mmol/L; γCMC ([1]; ref 44): 27.7 mN m^−1 |
| 27.0 | CCCCCCCCCCCCO[C@@H]1O[C@H](CO)[C@@H](O)[C@H](O)[C@H]1O [β-D-Glucoside C12] | 0.13 | 33.1 |  | CMC ([1]; ref 44): 0.19 mmol/L; γCMC ([1]; ref 44): 39.4 mN m^−1 |
|  | CCCCCCCCO[C@@H]1O[C@H](CO)[C@@H](O[C@H]2O[C@H](CO)[C@@H](O)[C@H](O)[C@H]2O)[C@H](O)[C@H]1O [β-D-Maltoside C8] |  |  | 23.2 |  |
|  | CCCCCCCCCO[C@@H]1O[C@H](CO)[C@@H](O[C@H]2O[C@H](CO)[C@@H](O)[C@H](O)[C@H]2O)[C@H](O)[C@H]1O [β-D-Maltoside C9] |  |  | 6.50 |  |
| 123.0 | CCCCCCCCCCO[C@@H]1O[C@H](CO)[C@@H](O[C@H]2O[C@H](CO)[C@@H](O)[C@H](O)[C@H]2O)[C@H](O)[C@H]1O [β-D-Maltoside C10] |  |  | 2.19 | CMC ([1]; ref 45): 1.95 mmol/L; γCMC ([1]; ref 45): 36.7 mN m^−1 |
| 112.2 | CCCCCCCCCCCCO[C@@H]1O[C@H](CO)[C@@H](O[C@H]2O[C@H](CO)[C@@H](O)[C@H](O)[C@H]2O)[C@H](O)[C@H]1O [β-D-Maltoside C12, n-dodecyl-β-D-maltoside] | 0.13 | 33.1 | 0.19 | Diffusion coefficient of micelles [5]: 7 × 10^−11 m^2 s^−1; CMC ([1]; ref 45): 0.15 mmol/L; γCMC ([1]; ref 45): 35.3 mN m^−1; Γeq (equilibrated surface excess) ([1]; ref 60): 3.32 × 10^−6 mol m^−2 |
| 80.7 | CCCCCCCCCCCCCCO[C@@H]1O[C@H](CO)[C@@H](O[C@H]2O[C@H](CO)[C@@H](O)[C@H](O)[C@H]2O)[C@H](O)[C@H]1O [β-D-Maltoside C14] |  |  | 0.0167 |  |
| 74.3 | CCCCCCCCCCCCCCCCO[C@@H]1O[C@H](CO)[C@@H](O[C@H]2O[C@H](CO)[C@@H](O)[C@H](O)[C@H]2O)[C@H](O)[C@H]1O [β-D-Maltoside C16] |  |  | 0.00145 |  |
